# Bioassay records as filed in PubChem BioAssay.
# This is a sample that favours compounds with a hit; in the whole collection about 2.9% have one here.
# AI-2 QS mod: modulators of Vibrio harveyi AI-2 quorum sensing system; Vibrio harveyi JMH597 AI-2 luminescence/OD600 ratio, 9 h; hits give low values; strain lacks LuxN and CqsS sensors; 0 = neutral-control median; activity change, % at 7.5 µM; 0.4% of 300,000 active; in the data active = activity change below about -75%, passing the limit was not always enough; inconclusive = no clear call, values can overlap the other calls;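 also: luminescence divided by OD600 gain over 9 h not by final OD600 alone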
# RanGTP-Imp inh: disruptors of Ran-importin-beta complex formation – biochemical, FRET, CFP-Ran, YFP-importin-beta, homogeneous, primary screen. inhibition, % (concentration not given with the values). cell-free CFP-Ran/YFP-importin-beta FRET ratio. 1.1% of 300,000 active;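 active = more than half of the replicate wells show a fall in the fluorescence ratio signal beyond about 16%, limit read from the data, passing the limit was not always enough; inconclusive = exactly half of the replicate wells pass the set limit; inactive = fewer than half of replicates pass the limit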;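 also: 0% = DMSO wells and 100% = Ran loaded with GDP instead of GTP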
# Runt-SMMHC FRET: inhibitors of human RUNX1 Runt domain binding to CBFb-SMMHC; Q01196+Q13951; Cerulean-Runt/Venus-CBFb-SMMHC FRET ratio 530/480, 1 h; inhibition, % at 20 µM; 0.74% of 220,000 active; AID 1434;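 active = mean inhibition across duplicate retests at 20 µM reaching about 50%, limit read from the data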;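 also: 0% = DMSO wells and 100% = wells with excess untagged CBFb-SMMHC; inhibitors lower the FRET ratio by blocking Runt binding to CBFb-SMMHC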
# Wee1 degr inh: inhibitors of human Wee1 degradation | P30291 | HeLa Luc-Wee1K328M stability, luciferase luminescence; 100% = proteasome inhibitor MG132 effect | reporter increase, % at 5 µM | 1.2% of 220,000 active | AID 1321;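 active = activation above the mean of all tested compounds plus 3 SD, set per screening run, cut at about 8.8% in these data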;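 also: cells exposed to compound for 20 h before luminescence read; 0% = DMSO alone and 100% = MG132 at 30 µM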
# proKLK7 act: activators of human kallikrein-7 zymogen | activation, % at 7 µM | purified proKLK7, EDANS-DABCYL substrate fluorescence; 100% is mature enzyme control, 0% vehicle | 0.9% of 370,000 active | P49862;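 active = activation above the mean of all tested compounds plus 3 SD, computed per campaign excluding outliers beyond control limits, cut at about 13% in these data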
# Target sequence (P49862 whole entry, looked up): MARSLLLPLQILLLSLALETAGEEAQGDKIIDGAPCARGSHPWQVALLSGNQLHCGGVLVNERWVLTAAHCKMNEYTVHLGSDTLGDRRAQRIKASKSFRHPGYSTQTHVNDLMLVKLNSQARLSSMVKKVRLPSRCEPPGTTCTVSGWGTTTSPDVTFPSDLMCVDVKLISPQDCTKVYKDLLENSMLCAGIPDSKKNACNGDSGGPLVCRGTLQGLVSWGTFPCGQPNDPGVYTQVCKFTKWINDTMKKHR
# Runt-CBFb FRET: inhibitors of human RUNX1 Runt domain binding to CBFb. Cerulean-Runt/Venus-CBFb FRET ratio 530/480, 1 h. AID 1496. 0.46% of 220,000 active. Q01196+Q13951. inhibition, % at 20 µM;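 active = inhibition over about 50% at 20 µM in the single-dose screen, limit read from the data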;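 also: 0% = DMSO wells and 100% = excess unlabeled CBFb competitor control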
#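 Buffer or medium: Tris pH 7.5 buffer with BSA. Assay system: Cerulean-labeled Runt domain protein. Amount: each fluorescent fusion protein 100 nM. Read-out basis: loss of energy transfer signal. Incubation: 1 h compound exposure, room temperature. Probe or stimulus: Venus-CBFb binding partner, 100 nM. Detection: FRET, excitation 422 nm, emission at 530 and 480 nm.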
# The depositor's hits bear a star; u = inconclusive; x = no result given.
SMILES,AI-2 QS mod,RanGTP-Imp inh,Runt-SMMHC FRET,Wee1 degr inh,proKLK7 act,Runt-CBFb FRET
COc1ccc(NC(=O)COC(=O)C2CCN(S(=O)(=O)c3ccccc3)CC2)cc1Cl,10,-3,x,x,1,x
CC(=Nc1ccccc1)c1sc2ccccc2c1O,11,48*,-7,7,0,14
CCc1nnc(NC(=O)CSc2nc(-c3ccccc3)cc(-c3ccc(F)cc3)c2C#N)s1,7,-3,-64,1,-1,-16
C=CCNC(=O)c1oc2ccc(S(=O)(=O)N3CCC4(CC3)OCCO4)cc2c1C,13,-1,x,x,0,x
Cc1cnc(C(=O)OCC(=O)c2cc(C)n(C)c2C)cn1,11,4,-4,3,1,-1
CC(C)(C)NC(=O)CC1C[C@H](C(=O)N2CCCCC2)[C@@]2(C)c3[nH]c4ccccc4c3CCN2C1=O (some centres not stated),x,x,x,x,0,x
COc1cc(F)ccc1-c1csc(C(O)c2ccc(F)c(F)c2)n1 (configuration not stated),x,x,x,x,0,x
COc1ccccc1NC(=O)c1cc2ccc(O)cc2o/c1=N\O,25,135*,81*,0,-1,95*
Cc1noc(C(=O)NCC2CCCO2)c1Cl (configuration not stated),15,23*,x,x,1,x
Oc1c(C=Nc2cccc3cccnc23)sc2ccccc12,4,39*,18,-2,0,35
Cc1cccc2cc(C#N)c(NCCCNS(=O)(=O)c3ccc(Cl)cc3)nc12,25,47*,74*,0,-3,31
CCOc1cc2nc3c4ccccc4n(C)c3nc2cc1OCC,13,38*,-39,3,-15,4
O=C(Cn1cc(SCc2cccc(Cl)c2)c2ccccc21)N1CCOCC1,-17,3,-2,11*,0,-2
Cc1ccc2nc3c(cc2c1)c(NC(=O)c1ccco1)nn3CC(C)C,-3,78*,81*,3,-5,50
COCCN(C(=S)Nc1ccc(Cl)cc1OC)C1CCN(C(C)=O)CC1,8,0,0,7,0,2
Cc1nn(C)cc1S(=O)(=O)Nc1ccc(F)c(F)c1,11,u,x,x,1,x
COc1cccc2sc3cc(C#CC4(O)CCCCC4)ccc3c(=O)c12,x,x,x,x,0,x
Cc1ccc(CN(CC2CCCO2)C(=O)CN2C(=O)C(C(C)C)Oc3ccccc32)o1 (configuration not stated),-2,10,0,-3,0,-4
COc1cccc(C(=O)Nc2nc3c(s2)CN(C)CC3)c1,13,9,87*,0,0,x
CC(=O)Nc1sc2c(c1-c1nc3ccccc3s1)CCN(C(C)C)C2,x,x,85*,-2,x,24
O=C(/C=C/c1ccccc1[N+](=O)[O-])N1CCCCC1,16,-5,0,9.1*,0,0
Cc1cccn2c(=O)c3cc(C(=O)NC4CCCC4)c(=N)n(CCc4ccccc4)c3nc12,24,179*,x,x,-7,x
CCOC(=O)C1CCCN(S(=O)(=O)c2ccc(S(=O)(=O)N3CCCC3)cc2)C1 (configuration not stated),5,4,x,x,0,x
CCN(CC)C(=O)c1cn(CCC#N)nc1-c1ccc(F)cc1,39,4,1,3,0,0
Cc1ccc(NC(=O)COC(=O)CN2C(=O)c3ccccc3C2=O)cc1S(=O)(=O)N(C)C,13,40*,1,1,0,0
Cc1cccn2c(=O)c3cc(C(=O)NC4CCCC4)c(=N)n(Cc4ccc(F)cc4)c3nc12,28,178*,x,x,-3,x
COc1cc(/C=C(\C#N)c2nc3ccccc3[nH]2)c([N+](=O)[O-])cc1OCc1ccccc1,35,9,83*,1,-1,38
C[N+]1(CC(=O)NNc2c3ccccc3nc3ccccc23)CCOCC1,5,2,14,-1,1,4
